Bioassay records: PubChem BioAssay, The Scripps Research Institute Molecular Screening Center
PRMT1 FP inh: PRMT1 (human) inhibition, primary screen; Q99873; inhibition, % at 2.79 µM; 370,000 tested, 1.3% active; recombinant PRMT1, activity-based probe fluorescence polarization;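 active = inhibition above about 21% made by adding two undisclosed values, limit read from the data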
TCR-CD3 inh: blocks the human TCR-CD3 interaction; TAMRA-labeled TCR probe fluorescence, biochemical; 360,000 tested, 0.37% active; inhibition, % at 9.4 µM; in the data active = inhibition above about 19%;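 also: recombinant mutant TCR 2C K166C tagged with TAMRA read by polarization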
mABHD4 FP: inhibits mouse alpha/beta hydrolase domain 4; inhibition, % at 8.92 µM; purified mABHD4, FP-Rh probe fluorescence polarization; 370,000 tested, 0.54% active; Q8VD66;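 active = inhibition exceeding the mean over every tested compound plus 3 SD, cut at about 30% in these data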
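system = mouse ABHD4 enzyme, wild type | medium = HEPES pH 7.0, NaCl, Pluronic buffer | also added = FP-Rh probe | incubation = Enzyme–compound pre-incubation 45 min, then probe 60 min, both 25 °C | technique = fluorescence polarization, excitation 525 nm, emission 598 nm, BODIPY TMR filters | controls = S159A mutant high control, sample median low control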
rCAG RNA binder: r(CAG) repeat RNA binding | TO-PRO-1 dye displacement fluorescence | inhibition, % at 3 µM | 370,000 tested, 1.3% active | AID 651821;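 active = inhibition above the plate cutoff, the mean of all test compounds on that plate plus 3 SD, cut at about 35% in these data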;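 also: higher means more dye released from RNA so lower well fluorescence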
SIAE primary: inhibitors of human sialic acid acetylesterase SIAE; Q9HAT2; SIAE FP-Rh probe binding, fluorescence polarization; inhibition, % at 9.66 µM; 370,000 tested, 0.69% active;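 active = inhibition above a cutoff: mean of compounds within the control limits plus 3 SD of those, cut at about 17% in these data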
Target sequence (Q9HAT2 whole entry, looked up): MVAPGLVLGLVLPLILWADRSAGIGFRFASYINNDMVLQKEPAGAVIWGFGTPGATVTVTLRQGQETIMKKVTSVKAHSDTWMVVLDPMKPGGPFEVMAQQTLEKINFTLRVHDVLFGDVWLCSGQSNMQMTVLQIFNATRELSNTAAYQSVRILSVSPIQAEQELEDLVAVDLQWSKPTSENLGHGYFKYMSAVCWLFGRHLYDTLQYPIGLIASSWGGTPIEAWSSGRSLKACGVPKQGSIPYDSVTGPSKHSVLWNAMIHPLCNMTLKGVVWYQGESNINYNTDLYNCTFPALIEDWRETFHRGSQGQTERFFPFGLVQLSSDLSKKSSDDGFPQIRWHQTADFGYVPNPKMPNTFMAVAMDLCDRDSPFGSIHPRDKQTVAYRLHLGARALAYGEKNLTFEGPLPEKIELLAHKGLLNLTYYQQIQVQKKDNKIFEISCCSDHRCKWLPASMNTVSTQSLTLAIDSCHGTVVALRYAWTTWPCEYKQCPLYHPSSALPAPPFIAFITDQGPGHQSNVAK
PRMT1 inh conf: PRMT1 (human) inhibition, FP confirmation; shares compounds with PRMT1 FP inh; recombinant His-PRMT1, activity-based probe fluorescence polarization; 3,300 tested, 42% active; inhibition, % at 2.79 µM;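 active = mean inhibition across replicates above the hit cutoff derived for the earlier primary screen, cut at about 22% in these data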
Hits are given with their value; i = inactive; nt = no result given. An excerpt weighted towards active compounds, which were near 3.3% of everything screened.

SMILES	PRMT1 FP inh	TCR-CD3 inh	mABHD4 FP	rCAG RNA binder	SIAE primary	PRMT1 inh conf
CCCCCCCCN1C(=O)[C@@H](CC(=O)NCc2cccc3ccccc23)C[C@@]2(C(=O)OC)C1=C[C@H](COCc1ccccc1)O[C@@H]2C	i	nt	i	i	i	nt
C[C@@H]1CN(Cc2nnnn2CC(=O)NCCCn2cccn2)C[C@H](C)O1	i	i	i	i	i	nt
CCCCN1CCN(C(=O)Cn2c(=O)c3ccccc3n(CC)c2=O)CC1	i	nt	i	i	i	nt
O=C(NCc1ccccc1)C(c1ccncc1)n1c(=O)c(-c2ccco2)nc2ccccc21 (stereo unspecified)	i	i	i	i	i	nt
CC1(C(=O)NS(=O)(=O)c2ccc(C#N)cc2)CCN1C(=O)CCc1ccc(Cl)cc1Cl (stereo unspecified)	i	i	i	i	i	nt
Cc1ccc(C(=O)/C=C/C(=O)O)cc1	40	i	i	i	i	30
CCN=C1SC(CC(=O)NCCc2ccc(OC)c(OC)c2)C(=O)N1CC (stereo unspecified)	32	i	i	i	i	i
CN(C)S(=O)(=O)c1cccc(N=C2NN=C(c3ccccc3)CS2)c1	54	i	i	i	i	39
O=C(OCC(=O)N1CCN(c2ccccc2)CC1)c1ccc(Cl)nc1	i	i	i	i	i	nt
CCOC(=O)C1=C(C)N=c2s/c(=C/c3cccc([N+](=O)[O-])c3O)c(=O)n2C1c1ccccc1 (stereo unspecified)	49	i	i	i	i	41
CC1(C(=O)NS(=O)(=O)c2ccccc2Cl)CCN1C(=O)C1(c2ccccc2)CCCC1 (stereo unspecified)	i	i	i	i	i	nt
CN(C(=O)COC(=O)c1cc2ccccc2oc1=O)C1CCCCC1	27	i	i	i	i	i
Cc1ccc(N2C(=O)CC(Sc3ccccc3C(=O)O)C2=O)c([N+](=O)[O-])c1 (stereo unspecified)	63	i	i	i	i	65
O=C(/C=C\c1ccco1)NC(=S)Nc1ccccc1O	i	i	i	i	i	nt
C=CCN1C(=O)[C@@H](CC(=O)NCCC(C)C)[C@]2(C(=O)OCC)CCCCC/C=C/12	i	nt	i	i	i	nt
Cc1ccc2c(c1)-c1ccccc1S(=O)(=O)N2	i	i	i	i	i	nt
CC[C@H](CCCCCCCn1ccc2ccccc21)CCC(=O)N(c1ccccc1)c1ccccc1	i	nt	i	i	i	nt
O=C(NCc1ccc(Cl)c(Cl)c1)O[C@H]1CC[C@@]23CCCN2C(=O)CCC[C@H]3C1	i	nt	i	nt	i	nt
CC(=O)Nc1ccc(Sc2ccc([N+](=O)[O-])o2)cc1	34	i	i	i	i	36
CC(=O)Nc1ccc(SCC(=O)NCC2(N3CCCCC3)CCCCC2)cc1	41	i	i	i	i	37
O=C(CN1CC[n+]2c(-c3ccccc3)csc21)c1ccc(Br)cc1	49	i	i	i	i	55
O=C(c1ccc(Cl)c(Cl)c1)N1CCN(c2ccnc3cc(Cl)ccc23)CC1	i	nt	i	nt	i	nt
CCOC(=O)c1c(N2C(=O)C3C4C=CC(O4)C3C2=O)sc2c1CCCC2 (stereo unspecified)	82.5	i	i	i	i	56.5
Cc1ccc(O)c(NC(=O)CSc2n[nH]c(-c3ccccc3)n2)c1	i	i	i	i	i	nt
COc1ccc(/C(C)=N\NC(=O)c2ccco2)cc1	i	nt	i	i	i	nt
SMILES	PRMT1 FP inh	TCR-CD3 inh	mABHD4 FP	rCAG RNA binder	SIAE primary	PRMT1 inh conf
FC(F)(F)c1cc(Cl)c2nc(-c3ccco3)c(Cc3ccccc3C(F)(F)F)n2c1	47	i	i	58	i	i
Cc1ccc(C(=O)N/N=C/c2cn(Cc3ccccc3)c3ccccc23)cn1	i	i	i	i	i	nt
COc1ccc(CCNC(=O)CC2SC(=NCCc3ccccc3)NC2=O)cc1 (stereo unspecified)	26	i	i	i	i	i
O=C(NCCO)C(=O)NCC1CCCN1S(=O)(=O)c1cccs1 (stereo unspecified)	i	i	i	i	i	nt
CCOC(=O)c1c(SCCN2CCCC2)n(-c2ccccc2)c(=S)n(-c2ccccc2)c1=O	52	i	i	i	i	40
O=C(NCCc1ccccc1)OCc1cn(Cc2cccc(F)c2F)nn1	i	nt	i	i	i	nt
Cc1cc(=O)[nH]c(SCn2nnc3ccccc3c2=O)n1	30.8	i	i	i	i	i
COC(=O)[C@]12C[C@H](CC(=O)NCc3cccc(C(F)(F)F)c3)C(=O)N(CCC3=CCCCC3)C1=C[C@H](C1CCCC1)O[C@@H]2C	i	nt	i	i	i	nt
Cc1cc2cc(C(c3nnnn3Cc3ccco3)N3CCCCC3)c(=O)[nH]c2cc1C (stereo unspecified)	30.1	i	i	i	i	i
O=C(N/N=C/C=C/c1ccco1)c1cccnc1	39	i	i	i	i	i
CC1CCCC(NC2CCCCNC2=O)C1 (stereo unspecified)	27	i	i	i	i	i
Cc1c(NC(=O)C2CCCN(S(=O)(=O)c3ccc(Cl)s3)C2)c(=O)n(-c2ccccc2)n1C (stereo unspecified)	i	nt	i	i	i	nt
CC(C)C1N=C(NC(=O)OCc2ccccc2)NC1=O (stereo unspecified) (tested in a mixture with another compound)	i	nt	i	i	i	nt
CCOC(=O)CSc1nnc(C)c(=O)[nH]1	i	i	i	i	i	nt
N#Cc1ccc2c(=O)n(-c3ccccc3)sc2c1	78	i	i	i	i	95
CCN(Cc1ccccc1)C(=O)C1C2C=CC3(CN(Cc4ccccc4)C(=O)C13)O2 (stereo unspecified)	i	nt	i	i	i	nt
COC(=O)CNC(=O)CNC(=O)c1nn(-c2ccc(OC)c(OC)c2)c(=O)c2ccccc12	i	i	i	i	i	nt
Cc1oc2c(CN3CCCCC3C)c(O)ccc2c(=O)c1-c1ccccc1 (stereo unspecified)	i	i	i	i	i	nt
Cc1cc2cc(C=C(C#N)C#N)c(Cl)nc2cc1C	86	i	i	i	i	i
O=C(NN=Cc1ccccc1C(=O)O)C(=O)NN=Cc1ccccc1C(=O)O	104	i	i	i	i	i
COc1ccc(NC(=O)/C=C/C(=O)O)c([N+](=O)[O-])c1	43	i	i	i	i	i
COC(=O)[C@@]12CCCCC=C1N(CCc1ccc(Cl)cc1)C(=O)[C@H]2CC(=O)NCc1cccc(C(F)(F)F)c1	i	nt	i	i	i	nt
C/C=C/C(=O)N1CCC(C(=O)NCC2COc3ccccc3O2)CC1 (stereo unspecified)	i	nt	i	i	i	nt
CCN1/C(=C/C(C)=C/c2sc3ccccc3[n+]2CC)Sc2ccccc21	98	i	i	i	i	i
O=C(Nc1ccc(C(F)(F)F)cc1)OC1CC2CC1[C@H]1CCCCN1C2 (stereo partly specified)	i	nt	i	i	i	nt
CCOc1cc(/C=C2\C(=O)N(Cc3ccco3)C(C)=C2C(=O)OC)ccc1O	46	i	i	i	i	i
O=C(NCC1CCN(C(=O)C(=O)c2cc3ccccc3o2)CC1)c1ccc2c(c1)OCO2	i	i	i	i	i	nt
Cc1ccc(C(=O)CSc2ccccn2)cc1	61	i	i	i	i	40
O=c1oc2c3c4c(cc2c(C(F)(F)F)c1CCN1CCOCC1)CCCN4CCC3	53	i	i	i	i	24
CCOc1ccc(/C=C/C(=O)Nc2ccc(OC)cc2[N+](=O)[O-])cc1	i	i	i	i	i	nt
